According to article PMC10373209 (ACS Omega, 2023):
“Also recorded” adds a separate entry of the source. Values belong to the compound of their own block, whether it stands above or below them.

What was measured:
Taq DNA polymerase = Taq DNA polymerase (Thermus aquaticus, UniProt P19821); test: Taq DNA polymerase inhibition; assay type: biochemical; settings: for inhibitory activity against Taq DNA polymerase (in words): PCR assay
SRP-ΔΔΔΔ (ΔΔΔΔpdr) = test: Yeast growth inhibition dose-response, SRP-ΔΔΔΔ; assay type: cell-based, Saccharomyces cerevisiae; settings: 1–128 μM range
Method in brief: (§1)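 S. cerevisiae haploid MATa deletion strains (wild-type reference BY4741) were grown in YPD at 25 °C. In a broth microdilution assay, an inoculum of OD620 0.001 (~25,000 cells/mL) was exposed to test compound at 1–128 μM in 1:2 serial dilutions. The zero control was eight technical replicates of 1% (v/v) DMSO.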

[1] = target: M-MLV Reverse Transcriptase (RT-MMLV) (Moloney murine leukemia virus, UniProt P03355); test: Retrotranscription inhibition; assay type: biochemical, myeloid murine leukemia virus
Δrad9 Δrad52 (ΔΔrad) = test: Yeast growth inhibition dose-response, Δrad9 Δrad52; assay type: cell-based, Saccharomyces cerevisiae; settings: for cytotoxicity in ΔΔrad (in words): 1–128 μM range; for DNA damage in S. cerevisiae (in words): inferred from hypersensitivity of Δrad9 Δrad52
Method in brief: as §1

Taq DNA polymerase, sequence (P19821 whole entry): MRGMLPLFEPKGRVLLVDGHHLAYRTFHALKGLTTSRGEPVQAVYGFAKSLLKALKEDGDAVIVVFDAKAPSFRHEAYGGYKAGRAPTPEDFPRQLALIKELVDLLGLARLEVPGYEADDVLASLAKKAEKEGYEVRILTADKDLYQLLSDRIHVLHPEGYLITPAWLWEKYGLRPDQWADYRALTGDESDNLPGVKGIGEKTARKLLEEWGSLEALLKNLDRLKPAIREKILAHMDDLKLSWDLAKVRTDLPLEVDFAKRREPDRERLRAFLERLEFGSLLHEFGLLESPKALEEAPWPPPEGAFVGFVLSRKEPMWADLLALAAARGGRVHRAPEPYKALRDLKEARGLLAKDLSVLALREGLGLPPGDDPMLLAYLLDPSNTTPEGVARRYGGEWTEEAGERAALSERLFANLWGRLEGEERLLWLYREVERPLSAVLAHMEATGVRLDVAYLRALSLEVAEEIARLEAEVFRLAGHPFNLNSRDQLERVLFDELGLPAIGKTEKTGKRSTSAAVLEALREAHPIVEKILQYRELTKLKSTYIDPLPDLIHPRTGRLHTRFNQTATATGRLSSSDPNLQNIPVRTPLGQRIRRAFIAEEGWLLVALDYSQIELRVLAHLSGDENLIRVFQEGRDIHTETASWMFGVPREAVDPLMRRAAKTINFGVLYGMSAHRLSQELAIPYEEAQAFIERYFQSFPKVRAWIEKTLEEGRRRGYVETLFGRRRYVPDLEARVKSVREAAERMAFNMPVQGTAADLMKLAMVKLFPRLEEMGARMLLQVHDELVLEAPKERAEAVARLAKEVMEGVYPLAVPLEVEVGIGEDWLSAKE

- activity in RT-PCR assay (in words) [1]: did not show activity
SMILES: O=c1cc(OCCCC2CO2)c2ccccc2o1 (stereo not drawn) [Compound 5a, 4-(3-(Oxiran-2-yl)propoxy)-2H-chromen-2-one]
- cytotoxicity in ΔΔrad (in words) (Δrad9 Δrad52 (ΔΔrad)): Cytotoxicity was observed
- DNA damage in S. cerevisiae (in words) (Δrad9 Δrad52 (ΔΔrad)): showed DNA damaging activity

- activity in RT-PCR assay (in words) [1]: without activity
SMILES: O=c1ccc2ccc(OCCC3CO3)cc2o1 (stereo not drawn) [Compound 5b, 7-(2-(Oxiran-2-yl)ethoxy)-2H-chromen-2-one]
- cytotoxicity in ΔΔrad (in words) (Δrad9 Δrad52 (ΔΔrad)): Cytotoxicity was observed
- DNA damage in S. cerevisiae (in words) (Δrad9 Δrad52 (ΔΔrad)): caused DNA damage; also recorded: showed DNA damaging activity

Continued, compound first:

SMILES: CC(=O)Oc1ccc2c(CSC(C)=O)cc(=O)oc2c1 [Compound 3c, 4-((Acetylthio)methyl)-2-oxo-2H-chromen-7-yl acetate]
- IC50 (Taq DNA polymerase): 48.2 ± 1.2 µM

SMILES: CCCCOc1ccc2ccc(=O)oc2c1 [Compound 6a, 7-Butoxy-2H-chromen-2-one]
- cytotoxicity in ΔΔΔΔpdr strain (in words) (SRP-ΔΔΔΔ (ΔΔΔΔpdr)): cytotoxic

SMILES: C=CCCCOc1ccc2ccc(=O)oc2c1 [Compound 4c, 7-(Pent-4-en-1-yloxy)-2H-chromen-2-one]
- cytotoxicity in ΔΔΔΔpdr strain (in words) (SRP-ΔΔΔΔ (ΔΔΔΔpdr)): cytotoxic

SMILES: CC(=O)SCc1cc(=O)oc2cc(O)ccc12 [Compound 3d, S-((7-Hydroxy-2-oxo-2H-chromen-4-yl)methyl) ethanethioate]
- IC50 (Taq DNA polymerase): 143 ± 4.22 µM

SMILES: CCCCCCOc1ccc2ccc(=O)oc2c1 [Compound 6b, 7-(Hexyloxy)-2H-chromen-2-one]
- cytotoxicity in ΔΔΔΔpdr strain (in words) (SRP-ΔΔΔΔ (ΔΔΔΔpdr)): cytotoxic

SMILES: CC(=O)OC[C@@H]1OC(Oc2ccc3ccc(=O)oc3c2)C(OC(C)=O)[C@H](OC(C)=O)C1OC(C)=O (stereo partly drawn) [Compound 7c, (2S,4R)-2-(Acetoxymethyl)-6-((2-oxo-2H-chromen-7-yl)oxy)tetrahydro-2H-pyran-3,4,5-triyl triacetate]
- cytotoxicity in ΔΔΔΔpdr strain (in words) (SRP-ΔΔΔΔ (ΔΔΔΔpdr)): cytotoxic

SMILES: COc1ccc2oc(=O)cc(CSC(C)=O)c2c1 [Compound 3f, S-((6-Methoxy-2-oxo-2H-chromen-4-yl)methyl) ethanethioate]
- inhibitory activity against Taq DNA polymerase (in words) (Taq DNA polymerase): absence of activity

SMILES: O=c1ccc2ccc(OCCCC3CO3)cc2o1 (stereo not drawn) [Compound 5c, 7-(3-(Oxiran-2-yl)propoxy)-2H-chromen-2-one]
- cytotoxicity in ΔΔrad (in words) (Δrad9 Δrad52 (ΔΔrad)): Cytotoxicity was observed
- DNA damage in S. cerevisiae (in words) (Δrad9 Δrad52 (ΔΔrad)): caused DNA damage; also recorded: showed DNA damaging activity

SMILES: O=c1cc(CCl)c2ccc(O)c(O)c2o1 [Compound 2c, 4-(Chloromethyl)-7,8-dihydroxy-2H-chromen-2-one]
- IC50 (Taq DNA polymerase): 142 ± 3.4 µM

SMILES: O=c1cc(CCl)c2c(O)cc(O)cc2o1 [Compound 2d, 4-(Chloromethyl)-5,7-dihydroxy-2H-chromen-2-one]
- IC50 (Taq DNA polymerase): 20.7 ± 2.1 µM

SMILES: CC(=O)Oc1ccc2oc(=O)cc(CSC(C)=O)c2c1 [Compound 3g, 4-((Acetylthio)methyl)-2-oxo-2H-chromen-6-yl acetate]
- cytotoxicity in ΔΔΔΔpdr strain (in words) (SRP-ΔΔΔΔ (ΔΔΔΔpdr)): cytotoxic
- inhibitory activity against Taq DNA polymerase (in words) (Taq DNA polymerase): without activity; also recorded: did not show in vitro activity

SMILES: C=CCCOc1ccc2ccc(=O)oc2c1 [Compound 4b, 7-(But-3-en-1-yloxy)-2H-chromen-2-one]
- cytotoxicity in ΔΔΔΔpdr strain (in words) (SRP-ΔΔΔΔ (ΔΔΔΔpdr)): cytotoxic

SMILES: O=c1cc(CCl)c2cc(O)ccc2o1 [Compound 2b, 4-(Chloromethyl)-6-hydroxy-2H-chromen-2-one]
- inhibitory activity against Taq DNA polymerase (in words) (Taq DNA polymerase): low or null in vitro activity

SMILES: CC(=O)SCc1cc(=O)oc2ccc(O)cc12 [Compound 3e, S-((6-Hydroxy-2-oxo-2H-chromen-4-yl)methyl) ethanethioate]
- IC50 (Taq DNA polymerase): 188 ± 19.4 µM

SMILES: CCCCCCCOc1ccc2ccc(=O)oc2c1 [Compound 6c, 7-(Heptyloxy)-2H-chromen-2-one]
- cytotoxicity in ΔΔΔΔpdr strain (in words) (SRP-ΔΔΔΔ (ΔΔΔΔpdr)): cytotoxic

SMILES: O=c1cc(CCl)c2ccc(O)cc2o1 [Compound 2a, 4-(Chloromethyl)-7-hydroxy-2H-chromen-2-one]
- inhibitory activity against Taq DNA polymerase (in words) (Taq DNA polymerase): low or null in vitro activity
